Source: ChEMBL document CHEMBL1123878, “Potential antitumor agents. 50. In vivo solid-tumor activity of derivatives of N-[2-(dimethylamino)ethyl]acridine-4-carboxamide” (J Med Chem, 1987)
Calls of active or inactive are those of the source. No cut-off for these calls is given here.

Key:
[1] = tested on: L1210; assay: Inhibition murine leukemia L1210 cell growth in culture; assay type: functional, cell-based; details: Mus musculus
Summary of the method: (§1)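 IC50 is the drug concentration, in nM, that inhibits growth of the cultured cell line by 50%.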

[2] = Lipophilicity index (Rm) (HPLC); assay type: physicochemical
[3] = tested on: P388; assay: (§2) Percentage increase in life span of tumor bearing animals compared to non treated, tumor-bearing controls when treated at the optimal dose of 100 mg/kg/day intraperitoneally; assay type: functional; details: Mus musculus, P388, ip; route intraperitoneal
[4] = tested on: Lewis lung carcinoma cell line; assay: (§3) Percentage increase in life span of tumor bearing animals compared to non treated, tumor-bearing controls when treated at the optimal dose of 150 mg/kg/day intraperitoneally; assay type: functional; details: Mus musculus, ip, route intraperitoneal
[5] = Selectivity ratio of IC50 of HCT to IC50 of L1210 cell lines; assay type: functional
[6] = tested on: HCT-8; assay: Inhibition of human colon tumor (HCT-8) cell growth in culture; assay type: functional, cell-based; summary of the method: as §1
[7] = tested on: Lewis lung carcinoma cell line; assay: as §2; assay type: functional; details: Mus musculus, ip, route intraperitoneal
[8] = tested on: Lewis lung carcinoma cell line; assay: (§4) Percentage increase in life span of tumor bearing animals compared to non treated, tumor-bearing controls when treated at the optimal dose of 65 mg/kg/day intraperitoneally; assay type: functional; details: Mus musculus, ip, route intraperitoneal
[9] = tested on: P388; assay: as §4; assay type: functional; details: Mus musculus, P388, ip; route intraperitoneal
[10] = Base strength is expressed as pKa, determined in water at 25 degrees Centigrade by spectrophotometric method.; assay type: physicochemical
[11] = tested on: P388; assay: Percentage increase in life span of tumor bearing animals compared to non treated, tumor-bearing controls when treated at the optimal dose of 66 mg/kg/day intraperitoneally; assay type: functional; details: Mus musculus, P388, ip; route intraperitoneal
[12] = tested on: Lewis lung carcinoma cell line; assay: Percentage increase in life span of tumor bearing animals compared to non treated, tumor-bearing controls when treated at the optimal dose of 45 mg/kg/day intraperitoneally; assay type: functional; details: Mus musculus, ip, route intraperitoneal
[13] = tested on: P388; assay: Percent increase in life span of P388 cells compared to non treated, tumor-bearing controls when treated at the optimal dose of 225 mg/kg/day; IA denotes inactive; assay type: functional, organism-based; details: Mus musculus
[14] = tested on: P388; assay: Percentage increase in life span of tumor bearing animals compared to non treated, tumor-bearing controls when treated at the optimal dose of 13.3 mg/kg/day intraperitoneally; assay type: functional; details: Mus musculus, P388, ip; route intraperitoneal
[15] = tested on: Lewis lung carcinoma cell line; assay: Percentage increase in life span of tumor bearing animals compared to non treated, tumor-bearing controls when administered intraperitoneally; IA denotes inactive; assay type: functional; details: Mus musculus
Summary of the method: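 Drug was given ip in 0.1 mL 30% v/v ethanol/water. For P388, 10^6 cells were inoculated ip and dosing was on days 1, 5 and 9, with >20% significant. For Lewis lung, 10^6 cells were inoculated iv and dosing was on days 5, 9 and 13, with >40% significant. The read-out is % lifespan increase over untreated controls.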

[16] = tested on: P388; assay: Percentage increase in life span of tumor (P388 cells) bearing animals compared to non treated, tumor-bearing controls when treated at the optimal dose of 45 mg/kg/day; IA denotes inactive; assay type: functional, organism-based; details: Mus musculus
[17] = tested on: Lewis lung carcinoma cell line; assay: (§5) Percentage increase in life span of tumor bearing animals compared to non treated, tumor-bearing controls when treated at the optimal dose of 30 mg/kg/day intraperitoneally; assay type: functional; details: Mus musculus, ip, route intraperitoneal
[18] = tested on: P388; assay: as §5; assay type: functional; details: Mus musculus, P388, ip; route intraperitoneal
[19] = tested on: P388; assay: as §3; assay type: functional; details: Mus musculus, P388, ip; route intraperitoneal
[20] = tested on: Nucleic Acid; assay: Binding constant to poly(dG-dC)DNA by ethidium bromide displacement; assay type: nucleic-acid assay
Summary of the method: (§6)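 Association constants derived from the drug concentration displacing 50% of bound ethidium from the polynucleotide, assuming competitive binding of drug and ethidium to DNA.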

[21] = tested on: P388; assay: Percent increase in life span of P388 tumor bearing animals compared to non treated, tumor-bearing controls when treated at the optimal dose of 150 mg/kg/day; IA denotes inactive; assay type: functional, organism-based; details: Mus musculus
[22] = tested on: Nucleic Acid; assay: Binding constant to poly(dA-dT)DNA by ethidium bromide displacement; assay type: nucleic-acid assay; summary of the method: as §6

| SMILES | IC50 [1] | Rm [2] | ILS at 100 mg/kg/day [3] | Ratio [5] | IC50 [6] | pKa [10] | also measured |
| --- | --- | --- | --- | --- | --- | --- | --- |
| Cc1cc(C(=O)NCCN(C)C)c2nc3ccccc3cc2c1.Cl.Cl | 130 nM | -0.04 | 120% | 5.1 | 657 nM | – | ILS at 150 mg/kg/day [4]: 33% |
| CN(C)CCNC(=O)c1cc(Cl)cc2cc3ccccc3nc12.Cl.Cl | 31 nM | 0.03 | 62% | 14.2 | 440 nM | – | ILS at 100 mg/kg/day [7]: 219% |
| Cc1ccc2nc3c(C(=O)NCCN(C)C)cccc3cc2c1.Cl.Cl | 200 nM | -0.05 | 68% | 6.2 | 1240 nM | – | ILS at 150 mg/kg/day [4]: 85% |
| CN(C)CCNC(=O)c1cccc2cc3c(Cl)cccc3nc12.Cl.Cl.Cl | 160 nM | 0.01 | – | 4.9 | 790 nM | – | ILS at 65 mg/kg/day [8]: 63%; ILS at 65 mg/kg/day [9]: 102% |
| CN(C)CCNC(=O)c1cccc2cc3ccccc3nc12.Cl.Cl | 105 nM | -0.2 | – | 8.6 | 900 nM | 3.54 | ILS at 66 mg/kg/day [11]: 91% |
| CN(C)CCNC(=O)c1cccc2cc3ccc(Cl)cc3nc12.Cl | 6.4 nM | -0.06 | – | 54 | 350 nM | – | ILS at 65 mg/kg/day [8]: 91% |
| COc1cccc2cc3cccc(C(=O)NCCN(C)C)c3nc12.Cl | 12 nM | -0.31 | – | 15 | 180 nM | 3.87 | ILS at 45 mg/kg/day [12]: 54%; ILS at 65 mg/kg/day [9]: 70% |
| CN(C)CCNC(=O)c1ccc2nc3ccccc3cc2c1.Cl.Cl | 9300 nM | -0.57 | – | – | – | 4.37 | ILS [13]: inactive |
| Cl.Cl.NCCNC(=O)c1cccc2cc3ccccc3nc12 | 275 nM | -0.28 | – | 5.8 | 1600 nM | – | ILS at 13.3 mg/kg/day [14]: 24%; ILS [15]: inactive |
| Cc1c2ccccc2nc2c(C(=O)NCCN(C)C)cccc12.Cl.Cl | 150 nM | -0.33 | – | 1.1 | 160 nM | 4.34 | IA [16]: inactive |
| Cc1cccc2cc3cccc(C(=O)NCCN(C)C)c3nc12.Cl.Cl | 4.3 nM | -0.17 | – | 12.6 | 54 nM | – | ILS at 30 mg/kg/day [17]: 120%; ILS at 30 mg/kg/day [18]: 87% |
| Cc1ccc(C(=O)NCCN(C)C)c2nc3ccccc3cc12.Cl.Cl | 37 nM | 0.1 | 71% | 10.8 | 400 nM | – | – |
| CCN(CC)CCNC(=O)c1cccc2cc3ccccc3nc12.Cl.Cl | 630 nM | 0.17 | – | – | – | – | ILS at 150 mg/kg/day [4]: 62%; ILS at 150 mg/kg/day [19]: 61% |
| COc1cccc2nc3c(C(=O)NCCN(C)C)cccc3cc12.Cl | 58 nM | -0.12 | 128% | 9 | 520 nM | 3.82 | ILS at 100 mg/kg/day [7]: 66% |
| CN(C)CCCNC(=O)c1cccc2cc3ccccc3nc12.Cl.Cl | 370 nM | -0.1 | – | 7.8 | 2900 nM | – | ILS at 150 mg/kg/day [4]: 84%; ILS at 150 mg/kg/day [19]: 118% |
| CN(C)CCNC(=O)c1cccc2nc3ccccc3cc12.Cl.Cl | 17900 nM | -0.56 | – | – | – | 4.24 | Log K [20]: 7.7; ILS [21]: inactive; Log K [22]: 6.87 |
